≈ marks a conversion by molar mass, not a printed value.
Columns and labels:
Assay type in all cases: functional
Kluyveromyces marxianus = experiment: Antifungal activity against Candida kefyr by micro-broth dilution method
Candida albicans [1] = experiment: Antifungal activity against Candida albicans Y0109 by micro-broth dilution method
Summary of the method: (§1)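 MIC80 determined by broth microdilution following NCCLS methods. C. albicans SC5314 and Y0109 and C. neoformans BLS108 served as quality-control strains and were included in every assay. Fluconazole, itraconazole, voriconazole and amphotericin B were run as positive controls.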

Trichophyton rubrum = experiment: Antifungal activity against Trichophyton rubrum by micro-broth dilution method; summary of the method: as §1
Candida parapsilosis = experiment: Antifungal activity against Candida parapsilosis by micro-broth dilution method; settings: Lodderomyces parapsilosis; summary of the method: as §1
Candida albicans [2] = experiment: Antifungal activity against Candida albicans SC5314 by micro-broth dilution method; summary of the method: as §1
Cryptococcus neoformans = experiment: Antifungal activity against Cryptococcus neoformans BLS108 by micro-broth dilution method; summary of the method: as §1
Candida tropicalis = experiment: Antifungal activity against Candida tropicalis by micro-broth dilution method; summary of the method: as §1
Aspergillus fumigatus = experiment: Antifungal activity against Aspergillus fumigatus by micro-broth dilution method; summary of the method: as §1

| SMILES | MIC80 (Kluyveromyces marxianus) [µg/mL] | MIC80 (Candida albicans [1]) [µg/mL] | MIC80 (Trichophyton rubrum) [µg/mL] | MIC80 (Candida parapsilosis) [µg/mL] | MIC80 (Candida albicans [2]) [µg/mL] | MIC80 (Cryptococcus neoformans) [µg/mL] | MIC80 (Candida tropicalis) [µg/mL] | MIC80 (Aspergillus fumigatus) [µg/mL] |
| --- | --- | --- | --- | --- | --- | --- | --- | --- |
| COc1ccc(OC)c(/C=C/C(=O)Nc2ccc(-n3cnn(CC(O)(Cn4cncn4)c4ccc(F)cc4F)c3=O)cc2)c1 (single isomer, unassigned) | > 64 | 16 (≈ 26.5 µM) | > 64 | 1 (≈ 1.66 µM) | 1 (≈ 1.66 µM) | > 64 | > 64 | > 64 |
| O=C(/C=C/c1ccccc1F)Nc1ccc(-n2cnn(CC(O)(Cn3cncn3)c3ccc(F)cc3F)c2=O)cc1 (single isomer, unassigned) | > 64 | 1 (≈ 1.78 µM) | > 64 | 4 (≈ 7.12 µM) | 1 (≈ 1.78 µM) | > 64 | 4 (≈ 7.12 µM) | > 64 |
| O=C(/C=C/c1ccc(Cl)c(Cl)c1)Nc1ccc(-n2cnn(CC(O)(Cn3cncn3)c3ccc(F)cc3F)c2=O)cc1 (single isomer, unassigned) | > 64 | 4 (≈ 6.53 µM) | > 64 | 64 (≈ 105 µM) | 4 (≈ 6.53 µM) | > 64 | 4 (≈ 6.53 µM) | > 64 |
| O=C(/C=C/c1cccc(F)c1)Nc1ccc(-n2cnn(CC(O)(Cn3cncn3)c3ccc(F)cc3F)c2=O)cc1 (single isomer, unassigned) | > 64 | 16 (≈ 28.5 µM) | > 64 | 16 (≈ 28.5 µM) | 16 (≈ 28.5 µM) | > 64 | > 64 | > 64 |
| CCCCCc1ccc(C(=O)Nc2ccc(-n3cnn(CC(O)(Cn4cncn4)c4ccc(F)cc4F)c3=O)cc2)cc1 (single isomer, unassigned) | > 64 | > 64 | > 64 | > 64 | 4 (≈ 6.81 µM) | > 64 | > 64 | > 64 |
| COc1ccc(/C=C/C(=O)Nc2ccc(-n3cnn(CC(O)(Cn4cncn4)c4ccc(F)cc4F)c3=O)cc2)cc1OC (single isomer, unassigned) | > 64 | 1 (≈ 1.66 µM) | > 64 | 4 (≈ 6.63 µM) | 1 (≈ 1.66 µM) | > 64 | 1 (≈ 1.66 µM) | > 64 |

The next lines start with the values.

| MIC80 (Kluyveromyces marxianus) [µg/mL] | MIC80 (Candida albicans [1]) [µg/mL] | MIC80 (Trichophyton rubrum) [µg/mL] | MIC80 (Candida parapsilosis) [µg/mL] | MIC80 (Candida albicans [2]) [µg/mL] | MIC80 (Cryptococcus neoformans) [µg/mL] | MIC80 (Candida tropicalis) [µg/mL] | MIC80 (Aspergillus fumigatus) [µg/mL] | SMILES |
| --- | --- | --- | --- | --- | --- | --- | --- | --- |
| 16 (≈ 30.1 µM) | 0.0625 (≈ 0.118 µM) | > 64 | 0.25 (≈ 0.47 µM) | 0.0625 (≈ 0.118 µM) | > 64 | 1 (≈ 1.88 µM) | > 64 | Cc1ccc(C(=O)Nc2ccc(-n3cnn(CC(O)(Cn4cncn4)c4ccc(F)cc4F)c3=O)cc2)cc1 (single isomer, unassigned) |
| 16 (≈ 29.2 µM) | 0.0625 (≈ 0.114 µM) | > 64 | 0.0625 (≈ 0.114 µM) | 0.0625 (≈ 0.114 µM) | > 64 | 1 (≈ 1.83 µM) | > 64 | COc1cccc(C(=O)Nc2ccc(-n3cnn(CC(O)(Cn4cncn4)c4ccc(F)cc4F)c3=O)cc2)c1 (single isomer, unassigned) |
| > 64 | 0.0625 (≈ 0.118 µM) | > 64 | 0.0156 (≈ 0.0293 µM) | 0.25 (≈ 0.47 µM) | > 64 | 1 (≈ 1.88 µM) | > 64 | Cc1ccccc1C(=O)Nc1ccc(-n2cnn(CC(O)(Cn3cncn3)c3ccc(F)cc3F)c2=O)cc1 (single isomer, unassigned) |
| 1 (≈ 1.87 µM) | 4 (≈ 7.47 µM) | 16 (≈ 29.9 µM) | 0.0156 (≈ 0.0291 µM) | 0.0625 (≈ 0.117 µM) | 64 (≈ 120 µM) | 0.0625 (≈ 0.117 µM) | > 64 | O=C(Nc1ccc(-n2cnn(CC(O)(Cn3cncn3)c3ccc(F)cc3F)c2=O)cc1)c1ccccc1F (single isomer, unassigned) |
| 4 (≈ 7.33 µM) | 0.25 (≈ 0.458 µM) | > 64 | 0.25 (≈ 0.458 µM) | 0.25 (≈ 0.458 µM) | 64 (≈ 117 µM) | 0.25 (≈ 0.458 µM) | > 64 | Cc1ccc(C(=O)Nc2ccc(-n3cnn(CC(O)(Cn4cncn4)c4ccc(F)cc4F)c3=O)cc2)cc1C (single isomer, unassigned) |
| > 64 | 1 (≈ 1.74 µM) | 4 (≈ 6.97 µM) | 0.0625 (≈ 0.109 µM) | 0.0625 (≈ 0.109 µM) | 64 (≈ 112 µM) | 0.25 (≈ 0.436 µM) | > 64 | CC(C)(C)c1ccc(C(=O)Nc2ccc(-n3cnn(CC(O)(Cn4cncn4)c4ccc(F)cc4F)c3=O)cc2)cc1 (single isomer, unassigned) |
